# Source: ChEMBL document CHEMBL1157359, “Binding of ceftobiprole and comparators to the penicillin-binding proteins of Escherichia coli, Pseudomonas aeruginosa, Staphylococcus aureus, and Streptococcus pneumoniae” (Antimicrob Agents Chemother, 2007)
# Legend:
# [1] = Inhibition of bocillin FL binding to Pseudomonas aeruginosa PAO1 penicillin-binding protein 1a
# How it was run: (§1)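 P. aeruginosa PAO1 PBPs were isolated and competed with 10 drug concentrations from 0.06 μg/ml to 32 μg/ml before Bocillin FL labeling. Bands were detected by fluorescence imaging. IC50 was taken as 50% inhibition of Bocillin FL binding versus the no-drug sample.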
# [2] = Inhibition of bocillin FL binding to Escherichia coli MC4100 penicillin-binding protein 6
# How it was run: (§2)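 Isolated E. coli MC4100 PBPs were competed with 10 drug concentrations from 0.016 μg/ml to 8 μg/ml, then labeled with Bocillin FL. Fluorescent PBP bands were imaged. IC50 is the concentration giving 50% inhibition of Bocillin FL binding to each PBP relative to a no-drug control.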
# [3] = Inhibition of bocillin FL binding to Escherichia coli MC4100 penicillin-binding protein 5; how it was run: as §2
# [4] = Inhibition of bocillin FL binding to Escherichia coli MC4100 penicillin-binding protein 4; how it was run: as §2
# [5] = Inhibition of bocillin FL binding to Escherichia coli MC4100 penicillin-binding protein 3; how it was run: as §2
# [6] = biological target: T1, Cell shape peptidoglycan synthetase penicillin-binding protein 2 (Escherichia coli, UniProt Q2TL65); test: Inhibition of bocillin FL binding to Escherichia coli MC4100 penicillin-binding protein 2
# T1 sequence (Q2TL65 whole entry): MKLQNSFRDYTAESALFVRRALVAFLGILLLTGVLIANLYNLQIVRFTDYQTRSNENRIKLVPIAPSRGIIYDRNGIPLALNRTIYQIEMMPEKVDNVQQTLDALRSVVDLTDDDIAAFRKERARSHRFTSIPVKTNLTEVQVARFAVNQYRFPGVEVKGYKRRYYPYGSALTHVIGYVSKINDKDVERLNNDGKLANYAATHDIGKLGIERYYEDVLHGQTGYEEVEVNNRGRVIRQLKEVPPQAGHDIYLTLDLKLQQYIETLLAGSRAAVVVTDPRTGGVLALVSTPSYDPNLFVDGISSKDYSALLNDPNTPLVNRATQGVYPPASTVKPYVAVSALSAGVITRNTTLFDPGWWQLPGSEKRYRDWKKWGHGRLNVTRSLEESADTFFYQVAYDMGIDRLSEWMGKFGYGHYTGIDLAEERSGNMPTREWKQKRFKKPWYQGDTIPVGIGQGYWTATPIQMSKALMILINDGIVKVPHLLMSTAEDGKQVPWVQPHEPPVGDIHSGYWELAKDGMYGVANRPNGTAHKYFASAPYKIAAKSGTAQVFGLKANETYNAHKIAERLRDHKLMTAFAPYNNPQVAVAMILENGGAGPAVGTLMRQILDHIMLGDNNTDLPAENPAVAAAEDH
# How it was run: (§3)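 Isolated E. coli MC4100 PBPs; competition with drug at 10 concentrations, 0.016 μg/ml to 8 μg/ml, then Bocillin FL labeling. Gel bands visualized by imaging. IC50 is the concentration giving 50% inhibition of Bocillin FL binding relative to a no-drug control.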
# [7] = Inhibition of bocillin FL binding to Escherichia coli MC4100 penicillin-binding protein 1b; how it was run: as §2
# [8] = Inhibition of bocillin FL binding to Escherichia coli MC4100 penicillin-binding protein 1a; how it was run: as §3
# [9] = biological target: T2, Penicillin-binding protein 2 (Pseudomonas aeruginosa, UniProt Q9X6V3); test: Inhibition of bocillin FL binding to Pseudomonas aeruginosa PAO1 penicillin-binding protein 2
# T2 sequence (Q9X6V3 whole entry): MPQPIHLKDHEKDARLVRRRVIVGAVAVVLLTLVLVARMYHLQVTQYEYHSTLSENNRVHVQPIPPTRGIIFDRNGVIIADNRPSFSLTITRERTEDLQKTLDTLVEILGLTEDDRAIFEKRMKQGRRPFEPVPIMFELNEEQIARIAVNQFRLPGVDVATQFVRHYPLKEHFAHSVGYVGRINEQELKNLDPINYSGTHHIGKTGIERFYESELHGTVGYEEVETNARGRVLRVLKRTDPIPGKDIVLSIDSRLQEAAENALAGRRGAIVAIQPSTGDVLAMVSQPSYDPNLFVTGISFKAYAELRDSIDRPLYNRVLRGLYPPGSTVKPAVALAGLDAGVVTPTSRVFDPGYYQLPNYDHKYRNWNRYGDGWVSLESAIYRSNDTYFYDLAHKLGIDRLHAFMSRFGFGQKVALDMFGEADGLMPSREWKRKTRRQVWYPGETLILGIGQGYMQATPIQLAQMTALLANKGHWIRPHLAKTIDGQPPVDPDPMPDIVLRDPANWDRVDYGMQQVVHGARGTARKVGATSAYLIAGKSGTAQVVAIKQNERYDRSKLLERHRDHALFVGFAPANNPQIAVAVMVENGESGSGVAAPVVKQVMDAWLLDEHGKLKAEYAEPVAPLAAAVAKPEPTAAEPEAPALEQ
# How it was run: (§4)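 Isolated P. aeruginosa PAO1 PBPs; drug added at 10 concentrations, 0.06 μg/ml to 32 μg/ml, before Bocillin FL labeling. Labeled PBPs imaged. IC50 is the drug level cutting Bocillin FL binding by 50% versus a no-drug sample.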
# [10] = biological target: Penicillin-binding protein 3 (Pseudomonas aeruginosa, UniProt Q51504); test: Inhibition of bocillin FL binding to Pseudomonas aeruginosa PAO1 penicillin-binding protein 3; how it was run: as §4
# [11] = Inhibition of bocillin FL binding to Pseudomonas aeruginosa PAO1 penicillin-binding protein 4; how it was run: as §1
# [12] = Inhibition of bocillin FL binding to Pseudomonas aeruginosa PAO1 penicillin-binding protein 5/6; how it was run: as §4
# [13] = biological target: T3, Penicillin-binding protein 1B (Pseudomonas aeruginosa, UniProt Q9X6W0); test: Inhibition of bocillin FL binding to Pseudomonas aeruginosa PAO1 penicillin-binding protein 1b; how it was run: as §4
# T3 sequence (Q9X6W0 whole entry): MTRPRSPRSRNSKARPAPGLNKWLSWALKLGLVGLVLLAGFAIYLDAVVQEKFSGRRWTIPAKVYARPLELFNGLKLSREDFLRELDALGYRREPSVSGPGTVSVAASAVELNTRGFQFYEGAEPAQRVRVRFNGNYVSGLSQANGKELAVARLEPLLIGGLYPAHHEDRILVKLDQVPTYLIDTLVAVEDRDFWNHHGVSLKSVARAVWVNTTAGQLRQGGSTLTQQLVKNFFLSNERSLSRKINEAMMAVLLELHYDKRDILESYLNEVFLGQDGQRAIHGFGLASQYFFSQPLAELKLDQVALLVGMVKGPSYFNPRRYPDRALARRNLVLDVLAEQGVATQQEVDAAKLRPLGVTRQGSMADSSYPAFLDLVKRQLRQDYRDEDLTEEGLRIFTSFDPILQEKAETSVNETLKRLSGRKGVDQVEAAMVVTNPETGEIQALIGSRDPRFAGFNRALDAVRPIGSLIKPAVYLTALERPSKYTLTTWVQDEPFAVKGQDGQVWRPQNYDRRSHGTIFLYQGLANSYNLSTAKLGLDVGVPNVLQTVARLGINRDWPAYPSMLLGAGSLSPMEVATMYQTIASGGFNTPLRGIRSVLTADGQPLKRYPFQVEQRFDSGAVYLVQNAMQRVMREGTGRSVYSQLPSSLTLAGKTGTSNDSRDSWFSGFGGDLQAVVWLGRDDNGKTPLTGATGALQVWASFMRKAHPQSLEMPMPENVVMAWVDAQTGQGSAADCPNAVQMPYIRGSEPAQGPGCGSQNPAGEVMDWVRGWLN
# Penicillin-binding protein 3, sequence (Q51504 whole entry): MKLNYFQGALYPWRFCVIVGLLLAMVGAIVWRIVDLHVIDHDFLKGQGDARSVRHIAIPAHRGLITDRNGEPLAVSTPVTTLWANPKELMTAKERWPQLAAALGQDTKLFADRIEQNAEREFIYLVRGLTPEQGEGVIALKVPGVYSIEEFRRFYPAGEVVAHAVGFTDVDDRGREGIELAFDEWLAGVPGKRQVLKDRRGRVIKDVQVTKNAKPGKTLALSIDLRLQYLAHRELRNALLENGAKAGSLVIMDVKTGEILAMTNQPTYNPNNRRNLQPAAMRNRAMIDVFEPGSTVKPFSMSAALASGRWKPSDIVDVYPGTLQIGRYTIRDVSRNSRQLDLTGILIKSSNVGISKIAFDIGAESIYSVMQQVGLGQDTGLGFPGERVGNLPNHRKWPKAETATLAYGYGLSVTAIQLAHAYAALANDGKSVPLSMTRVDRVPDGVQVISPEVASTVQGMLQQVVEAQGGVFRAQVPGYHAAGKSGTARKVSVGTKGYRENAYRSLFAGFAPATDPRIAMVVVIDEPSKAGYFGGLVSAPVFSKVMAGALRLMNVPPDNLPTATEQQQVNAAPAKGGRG
Compound,IC50 [1] [µg/mL],IC50 [2] [µg/mL],IC50 [3] [µg/mL],IC50 [4] [µg/mL],IC50 [5] [µg/mL],IC50 [6] [nM],IC50 [7] [µg/mL],IC50 [8] [µg/mL],IC50 [9] [µM],IC50 [10] [nM],IC50 [11] [µg/mL],IC50 [12] [µg/mL],IC50 [13] [nM]
CO/N=C(\C(=O)N[C@@H]1C(=O)N2C(C(=O)[O-])=C(C[N+]3(C)CCCC3)CS[C@H]12)c1csc(N)n1,0.1,> 4,> 4,> 4,0.1,1250,3.7,2,16.6,208,0.3,> 32,–
C[C@H]1[C@H](NC(=O)/C(=N\OC(C)(C)C(=O)O)c2csc(N)n2)C(=O)N1S(=O)(=O)O (stereo in doubt) [AZTREONAM],2,> 8,> 8,> 8,0.03,> 18400,> 8,> 8,36.7,68.9,16,> 16,–
C[C@@H](O)[C@H]1C(=O)N2C(C(=O)O)=C(SCCNC=N)C[C@H]12 [IMIPENEM ANHYDROUS],0.5,0.1,0.5,0.01,8,33.4,0.5,0.5,0.334,334,0.01,2,1670
